ChEMBL document CHEMBL1155418, “Synthesis and structure-activity relationships of N3-pyridylpyrazinones as corticotropin-releasing factor-1 (CRF1) receptor antagonists” (Bioorg Med Chem Lett, 2010)

Tests used:
[1] = target: T1, Corticotropin-releasing factor receptor 1 (Rattus norvegicus, UniProt P35353); experiment: Displacement of [125I]Tyr-ovine-CRF from CRF1 receptor in rat frontal cortex homogenate by gamma counting; type: tissue-based
T1 sequence (P35353 whole entry): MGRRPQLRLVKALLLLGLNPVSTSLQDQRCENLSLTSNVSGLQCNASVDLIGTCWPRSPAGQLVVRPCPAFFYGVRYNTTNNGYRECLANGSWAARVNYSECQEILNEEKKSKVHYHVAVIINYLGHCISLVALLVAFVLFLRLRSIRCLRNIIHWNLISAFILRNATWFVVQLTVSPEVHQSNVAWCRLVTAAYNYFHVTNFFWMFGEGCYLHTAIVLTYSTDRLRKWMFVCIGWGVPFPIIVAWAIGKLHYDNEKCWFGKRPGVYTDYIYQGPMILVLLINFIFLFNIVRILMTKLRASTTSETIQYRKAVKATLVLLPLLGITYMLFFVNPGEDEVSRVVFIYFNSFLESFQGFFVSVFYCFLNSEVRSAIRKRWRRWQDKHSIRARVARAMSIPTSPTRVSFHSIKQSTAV

[2] = species: Rattus norvegicus; experiment: Metabolic stability in rat liver microsomes assessed as compound remaining after 10 mins
[3] = species: Homo sapiens; experiment: Metabolic stability in human liver microsomes assessed as compound remaining after 10 mins
[4] = Dissociation constant, pKa at pH 2 to 11 by spectrophotometric titration method; type: physicochemical
Summary of the method: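 pKa determined by a spectrophotometric titration method.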

| Structure (SMILES) | IC50 [1] [nM] | remaining at 10 min [2] [%] | remaining at 10 min [3] [%] | pKa [4] |
| --- | --- | --- | --- | --- |
| COc1nc(C)c(Nc2nc(Cl)cn([C@H](C)C3CC3)c2=O)c(OC)n1 | 240 | 81 | 86 | – |
| COC[C@@H](C1CC1)n1cc(Cl)nc(Nc2c(C)nc(OC)nc2OC)c1=O | 31 | 25 | 71 | – |
| CCOc1nc(C)c(Nc2nc(Cl)cn([C@H](C)C3CC3)c2=O)cc1C | 2.7 | 81 | 93 | – |
| Cc1cc(C)c(Nc2nc(Cl)cn([C@H](C)C3CC3)c2=O)c(C)n1 | 65 | 76 | 87 | 7.9 |
| COC[C@H](C1CC1)n1cc(Cl)nc(Nc2c(C)cc(OC(F)F)nc2C)c1=O | 4.7 | – | – | – |
| COc1nc(C)nc(C#N)c1Nc1nc(Cl)cn([C@H](C)C2CC2)c1=O | 140 | – | – | – |
| Cc1cc(OC(F)F)nc(C)c1Nc1nc(Cl)cn([C@H](C)C2CC2)c1=O | 2.1 | 84 | 89 | < 2 |
| Cc1cc(Nc2nc(Cl)cn([C@H](C)C3CC3)c2=O)c(C)nc1OC(F)F | – | 86 | 100 | < 2 |
| Cc1cc(Nc2nc(Cl)cn([C@H](C)C3CC3)c2=O)c(C)nc1N(C)C | 0.68 | 29 | 54 | – |
| COc1cc(C)c(Nc2nc(Cl)cn([C@H](C)C3CC3)c2=O)c(C)n1 | 12 | 81 | 79 | 3.8 |
| Cc1cc(Nc2nc(Cl)cn([C@H](C)C3CC3)c2=O)c(C)nc1N1CCCC1 | 6.8 | 26 | 57 | – |
| Cc1nc(C(F)(F)F)ccc1Nc1nc(Cl)cn([C@H](C)C2CC2)c1=O | 720 | – | – | – |
| CC[C@H](C)[C@H](NC(=O)[C@H](CC(=O)O)NC(=O)[C@H](CC(C)C)NC(=O)[C@H](CC(C)C)NC(=O)[C@H](CCCCN)NC(=O)[C@H](CCCN=C(N)N)NC(=O)[C@H](CC(N)=O)NC(=O)[C@H](CO)NC(=O)[C@H](Cc1cnc[nH]1)NC(=O)[C@H](C)NC(=O)[C@H](CCC(N)=O)NC(=O)[C@H](CCC(N)=O)NC(=O)[C@H](C)NC(=O)[C@H](CC(C)C)NC(=O)[C@H](CCC(N)=O)NC(=O)[C@H](CC(=O)O)NC(=O)[C@H](C)NC(=O)[C@H](CCCCN)NC(=O)[C@@H](NC(=O)[C@H](CCSC)NC(=O)[C@H](CCC(=O)O)NC(=O)[C@H](CC(C)C)NC(=O)[C@@H](NC(=O)[C@H](CCC(=O)O)NC(=O)[C@H](CCCN=C(N)N)NC(=O)[C@H](CC(C)C)NC(=O)[C@H](CC(C)C)NC(=O)[C@H](Cc1cnc[nH]1)NC(=O)[C@H](Cc1ccccc1)NC(=O)[C@@H](NC(=O)[C@H](CC(C)C)NC(=O)[C@H](CC(=O)O)NC(=O)[C@H](CC(C)C)NC(=O)[C@H](CO)NC(=O)[C@@H](NC(=O)[C@@H]1CCCN1C(=O)[C@@H]1CCCN1C(=O)[C@H](CCC(=O)O)NC(=O)[C@H](CCC(N)=O)NC(=O)[C@@H](N)CO)[C@@H](C)CC)[C@@H](C)O)C(C)C)[C@@H](C)O)C(=O)N[C@@H](C)C(N)=O | 2.9 | – | – | – |
| COc1nc(C)c(Nc2nc(Cl)cn([C@H](C)C3CC3)c2=O)cc1C | – | 55 | 77 | 3.6 |
| COc1ccc(Nc2nc(Cl)cn([C@H](C)C3CC3)c2=O)c(OC)n1 | 17 | 25 | 43 | – |
| COC[C@H](C1CC1)n1cc(Cl)nc(Nc2ccc(OC(F)F)nc2C)c1=O | 1.2 | – | – | – |
| COC[C@H](C1CC1)n1cc(Cl)nc(Nc2c(C)nc(OC)nc2OC)c1=O | 90 | 18 | 45 | – |
| COC[C@@H](C1CC1)n1cc(Cl)nc(Nc2ccc(OC(F)F)nc2C)c1=O | 0.8 | – | – | – |
| COc1nc(C(F)(F)F)c(Nc2nc(Cl)cn([C@H](C)C3CC3)c2=O)cc1C | 1.2 | – | – | – |
| Cc1nc(OC(F)F)ccc1Nc1nc(Cl)cn([C@H](C)C2CC2)c1=O | 1.2 | – | – | < 2 |
| COc1ccc(Nc2nc(Cl)cn([C@H](C)C3CC3)c2=O)c(C)n1 | 11 | 60 | 89 | 3.2 |
| COc1ccc(Nc2nc(Cl)cn([C@H](C)C3CC3)c2=O)c(C(F)(F)F)n1 | 1.6 | – | – | < 2 |
